Data set [1] has as its system SF-188. In words: Inhibition of cycloheximide-induced apoptosis in human SF188 cells. Type of data set: functional, cell-based.
Data set [2] relates to SF-188. Nature of the data set: Inhibition of 20S-protopanaxadiol-induced activation of caspases in human SF188 cells. It counts as cell-based.
For data set [3], the system named is SF-188. Nature of the data set: Inhibition of 20S-protopanaxadiol-induced apoptosis in human SF188 cells after 8 hrs by MTT assay. It counts as functional. Also on record: scale not given: the % may be the effect or the level left. In a few lines:
(§1)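 SF188 cells were seeded at 2.5 × 10^5/mL 24 h before use. For the inhibitor arm, cells were pretreated for 2 h with various concentrations of Z-VAD-FMK, then 43.4 µM compound was added. Viability was read by MTT assay 8 h after compound addition.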
On the technique in general: Tetrazolium dyes change colour on reduction, which living cells bring about.

The subject of data set [4] is SF-188. Nature of the data set: Inhibition of TNF-alpha-induced apoptosis in human SF188 cells. It counts as functional, cell-based.
Another data set deals with Caspase-8 (Homo sapiens) (UniProt Q14790). Nature of the data set: Activation of caspase 8 in human SF188 cells at 108.4 uM. Type of data set: cell-based. Conditions: SF-188. In a few lines: (§2)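 Western blot of SF188 lysates after treatment with 108.4 µM compound, sampled at different time points or at different concentrations. 50 µg total protein loaded per lane. Pro-caspase and cleaved (active) caspase bands were detected, with actin as loading control.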
Chain of Caspase-8 (Homo sapiens) (Q14790 217-374 limits assumed): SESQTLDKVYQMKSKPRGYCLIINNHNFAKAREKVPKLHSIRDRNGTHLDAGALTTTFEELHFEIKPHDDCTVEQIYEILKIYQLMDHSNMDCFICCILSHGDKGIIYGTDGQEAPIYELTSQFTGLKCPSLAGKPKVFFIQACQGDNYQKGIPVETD
Chain of Caspase-8 (Homo sapiens) (Q14790 385-479 limits assumed): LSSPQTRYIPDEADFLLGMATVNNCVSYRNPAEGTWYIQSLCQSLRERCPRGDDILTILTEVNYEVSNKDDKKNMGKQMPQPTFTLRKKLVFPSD

Data set [5] in a line: Cytotoxicity against human SF188 cells at 43.4 uM after 24 hrs by MTT assay. Type of data set: cell-based. Conditions: sf-188, 24 h. Summed up:
(§3)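 Glioma cells seeded at 2.5 × 10^5/mL 24 h before treatment, then exposed to a range of concentrations for 24 h. Viability was measured by MTT assay, and cell death was read from the 24 h dose-response curve.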

Data set [6] is described as follows: Cytotoxicity against human U87MG cells at 108.4 uM after 24 hrs by MTT assay. It counts as cell-based. Conditions: u-87mg atcc. Summed up:
as §3

In data set [7] the test system is SF-188. In words: Cell viability in human SF188 cells in presence of tBHQ at 86.8 uM. It counts as functional.
In data set [8] the test system is U-87MG ATCC. In words: Activation of caspases in human U87MG cells. It counts as cell-based. In a few lines: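 Western blot of U87MG cells treated with 108.4 µM compound for up to 9 h, probing pro- and cleaved caspases-8 and -3. 50 µg protein per lane. Lysate from treated SF188 cells served as positive control and actin as loading control.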
The next data set deals with T1, Caspase-9 (Homo sapiens) (UniProt P55211).
T1 sequence (whole entry): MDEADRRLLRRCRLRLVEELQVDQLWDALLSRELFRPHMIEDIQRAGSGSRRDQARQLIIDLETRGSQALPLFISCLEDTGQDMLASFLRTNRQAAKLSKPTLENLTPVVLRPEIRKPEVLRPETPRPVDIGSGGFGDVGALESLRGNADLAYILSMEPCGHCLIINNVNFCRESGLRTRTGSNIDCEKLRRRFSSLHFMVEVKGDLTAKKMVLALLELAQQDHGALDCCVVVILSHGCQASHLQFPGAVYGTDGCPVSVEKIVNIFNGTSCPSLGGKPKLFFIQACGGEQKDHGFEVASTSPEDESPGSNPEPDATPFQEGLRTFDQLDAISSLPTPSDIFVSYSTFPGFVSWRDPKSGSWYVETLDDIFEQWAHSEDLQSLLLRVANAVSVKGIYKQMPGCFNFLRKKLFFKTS
In words: Activation of caspase 9 in human SF188 cells at 108.4 uM. Conditions: SF-188. Type of data set: cell-based. In a few lines:
as §2

Data set [9] concerns SF-188. Nature of the data set: Increase in superoxide anion level in human SF188 cells after 2 hrs. Type of data set: functional, cell-based. In a few lines:
(§4)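 Superoxide anion was measured by dihydroethidine (HE) fluorescence using flow cytometry in SF188 or U87MG cells 2 h after treatment at several concentrations. Result is reported as the percentage of HE-positive cells.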

Data set [10] relates to SF-188. Nature of the data set: Induction of autophagy in human SF188 cells by MDC staining at 108.4 uM after 4 hrs. It counts as functional, cell-based. Summed up:
(§5)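 SF188 and U87MG cells were treated with 43.4 or 108.4 µM compound for 4 h. Autophagic vacuoles were then visualized by monodansylcadaverine (MDC) staining.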

Data set [11] has as its system U-87 MG. In words: Induction of autophagy in human U87MG cells by MDC staining at 108.4 uM after 4 hrs. Conditions: U-87MG ATCC. Type of data set: functional, cell-based. In a few lines:
as §5

Data set [12] deals with U-87 MG. In words: Induction of autophagy in human U87MG cells by MDC staining at 43.4 uM after 4 hrs. Conditions: U-87MG ATCC. It counts as functional, cell-based. Summed up:
as §5

The next data set addresses T2, Caspase-7 (Homo sapiens) (UniProt P55210).
T2 sequence (whole entry): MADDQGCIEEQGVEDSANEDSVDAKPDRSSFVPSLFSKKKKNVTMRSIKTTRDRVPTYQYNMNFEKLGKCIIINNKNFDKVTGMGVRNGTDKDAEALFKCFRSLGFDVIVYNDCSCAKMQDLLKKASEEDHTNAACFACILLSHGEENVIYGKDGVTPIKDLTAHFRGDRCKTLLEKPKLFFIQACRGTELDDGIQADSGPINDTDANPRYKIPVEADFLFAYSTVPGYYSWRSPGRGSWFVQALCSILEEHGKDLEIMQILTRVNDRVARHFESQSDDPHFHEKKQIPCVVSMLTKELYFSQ
Nature of the data set: Activation of caspase 7 in human SF188 cells at 108.4 uM. Conditions: SF-188. Type of data set: cell-based. In a few lines: as §2

A further data set has as its target T3, Caspase-3 (Homo sapiens) (UniProt P42574).
T3 sequence (whole entry): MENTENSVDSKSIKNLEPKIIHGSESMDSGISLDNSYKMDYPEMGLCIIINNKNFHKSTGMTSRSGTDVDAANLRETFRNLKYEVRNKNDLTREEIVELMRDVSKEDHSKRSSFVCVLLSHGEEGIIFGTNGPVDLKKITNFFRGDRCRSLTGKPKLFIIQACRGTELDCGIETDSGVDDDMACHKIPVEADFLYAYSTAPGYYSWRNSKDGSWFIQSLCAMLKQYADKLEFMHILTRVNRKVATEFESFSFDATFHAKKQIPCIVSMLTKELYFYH
Nature of the data set: Activation of caspase 3 in human SF188 cells at 108.4 uM. It counts as cell-based. Conditions: SF-188. In a few lines: as §2

Data set [13] in a line: Cytotoxicity against human U87MG cells after 24 hrs. It counts as cell-based, U-87MG ATCC. Conditions: U-87 MG. In a few lines:
as §3

In data set [14] the test system is U-87 MG. Nature of the data set: Increase in superoxide anion level in human U87MG cells after 2 hrs. It counts as functional, cell-based. Conditions: U-87MG ATCC. In a few lines: as §4
The test system of data set [15] is SF-188. In words: Cell viability in human SF188 cells in presence of Z-VAD-FMK. It counts as functional.
Data set [16] has as its system SF-188. Nature of the data set: Cell viability in human SF188 cells. It counts as functional. In a few lines:
as §1

Data set [17] concerns SF-188. In words: Induction of autophagy in human SF188 cells by MDC staining at 43.4 uM after 4 hrs. Type of data set: functional, cell-based. In a few lines: as §5
The test system of data set [18] is SF-188. In words: Reduction of Akt phosphorylation in human SF188 cells after 5 hrs. It counts as cell-based.
For data set [19], the system named is SF-188. Nature of the data set: Cell viability of human SF188 cells in presence of tBHQ, Z-VAD-FMK. Type of data set: functional.
Data set [20] deals with U-87MG ATCC. Nature of the data set: Reduction of Akt phosphorylation in human U87MG cells after 7 hrs. Type of data set: cell-based.
A short description of data set [21]: Cytotoxicity against human SF188 cells after 24 hrs. It counts as cell-based. Conditions: SF-188, 24 h. Summed up:
as §3

Data set [22] deals with SF-188. Nature of the data set: Induction of apoptosis in human SF188 cells at 108.4 uM within 3 hrs. Type of data set: functional. In a few lines: (§6)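 SF188 or U87MG cells were treated with 108 µM compound and stained by TUNEL (ApopTag). Apoptotic cells were counted as % TUNEL-positive: at 3 h for SF188, at 7 h for U87MG. Untreated cells served as controls.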
Data set [23] can be described thus: Cytotoxicity against human SF188 cells at 108.4 uM within 10 hrs by MTT assay. It counts as cell-based. Conditions: sf-188, 10 h. Summed up:
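Cells seeded at 2.5 × 10^5/mL 24 h beforehand were treated with 108.4 µM. Viability was measured by MTT assay at 1, 4, 6, 8, 10 and 24 h after treatment.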

The subject of data set [24] is U-87 MG. Nature of the data set: Induction of apoptosis in human U87MG cells at 108.4 uM within 7 hrs. Type of data set: functional, U-87MG ATCC. In a few lines: as §6

Results on 2 compounds are retold here after ChEMBL document CHEMBL1141390, “20S-protopanaxadiol-induced programmed cell death in glioma cells through caspase-dependent and -independent pathways” (J Nat Prod, 2007).

Calls of active or inactive are those of the source. No cut-off for these calls is given here. Residues, ends and D or L forms follow the SMILES beside them. *: point of attachment. Cbz = O=C(OCc1ccccc1)*; CH2F = FC*

For `CC(C)[C@H](NC(=O)OCc1ccccc1)C(=O)N[C@@H](C)C(=O)N[C@@H](CC(=O)O)C(=O)CF` (Cbz-Val-Ala-Asp-CH2F), the outcome with SF-188 [1], with SF-188 [2] and with SF-188 [4] was Active. Moreover, in the data set with SF-188 [3], the Activity is reported as 44.72%.
For orientation: IC50 means the concentration at which inhibition is half-maximal. With `CC(C)=CCC[C@](C)(O)[C@H]1CC[C@]2(C)[C@@H]1[C@H](O)C[C@@H]1[C@@]3(C)CC[C@H](O)C(C)(C)[C@@H]3CC[C@]12C`, the outcome on Caspase-8 (Homo sapiens), at Caspase-9 (Homo sapiens), in the data set on SF-188 [9], in the data set on SF-188 [10], in the data set with U-87 MG [11] and in the data set on U-87 MG [12] was Active. Also, the result on Caspase-7 (Homo sapiens), at Caspase-3 (Homo sapiens), in the data set on U-87 MG [14] and in the data set with SF-188 [17] was Active. In addition, the Activity is 100% in data set [5]; 90% in data set [6]; 30.46% in the data set with SF-188 [7]; 36% in the data set with SF-188 [15]; 16.5% with SF-188 [16]; 89.4% in the data set on SF-188 [19]. In addition, the Activity result was “Dose-dependent effect” with U-87MG ATCC [20], 42.67% with SF-188 [22], 90% in data set [23] and 51.01% in the data set with U-87 MG [24]. Further, the outcome with U-87MG ATCC [8] and in the data set with SF-188 [18] was inactive. The IC50 in data set [13] was 38 µM; in [21], 24 µM.
